The source of these data is PubChem BioAssay AID651869 (Broad Institute, 2012).

Structures are written as SMILES.

The test deals with T. cruzi CAI/72 in BESM cells, trypomastigote emergence, microscopy. Kind of test: intracellular T. cruzi clearance after withdrawal – imaging, CAI/72 strain, BESM host cells, 29-day treatment, set 2, mechanism study for T. cruzi inhibitor project, late-stage follow-up (AID 651869). Conditions: hits give high values. In outline:
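Measure: trypomastigote emergence timing as cidal versus static measure; assay system: bovine embryo skeletal muscle (BESM) cells infected with Trypanosoma cruzi CAI/72; timing: 24 h post-infection wash, alternate-day dosing 29 days, 20-day washout; measured by: daily light-microscopy scoring of trypomastigote emergence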

In the case of `C[C@H]1CN([C@@H](C)CO)C(=O)c2cccc(NC(=O)c3ccncc3)c2O[C@H]1CN(C)Cc1ccc(Oc2ccccc2)cc1`, the cidality slope score was 1100.
`C[C@@H]1CN([C@H](C)CO)C(=O)c2cccc(NC(=O)c3ccncc3)c2O[C@H]1CN(C)Cc1ccc(Oc2ccccc2)cc1`: the cidality slope score was 1100.
The value for `O=C(Cn1ccnc1[N+](=O)[O-])NCc1ccccc1` was 12; that for `C[C@H](CO)N1C[C@H](C)[C@H](CN(C)Cc2ccc(Oc3ccccc3)cc2)Oc2c(NC(=O)c3ccncc3)cccc2C1=O` was 85; that for `C[C@@H]1CN([C@@H](C)CO)C(=O)c2cccc(NC(=O)c3ccncc3)c2O[C@H]1CN(C)Cc1ccc(Oc2ccccc2)cc1` was 1100.
Consider `C[C@@H]1CN([C@@H](C)CO)C(=O)c2cccc(NC(=O)c3ccncc3)c2O[C@H]1CN(C)Cc1ccc(Cl)cc1`, for which the cidality slope score is 7.6.
For the compound `C[C@H]1CN([C@@H](C)CO)C(=O)c2cccc(NC(=O)c3ccncc3)c2O[C@@H]1CN(C)Cc1ccc(Oc2ccccc2)cc1`, the cidality slope score is 1100.
As to `C[C@@H]1CN([C@@H](C)CO)C(=O)c2cccc(NC(=O)c3ccncc3)c2O[C@H]1CN(C)Cc1cccc(Cl)c1`, the cidality slope score was 75.
As to `CC(C)N1C[C@@H](C)[C@H](CN(C)Cc2cccc(Oc3ccccc3)c2)Oc2c(NC(=O)c3ccncc3)cccc2C1=O`, the cidality slope score is 1100.
The value for `C[C@@H]1CN([C@H](C)CO)C(=O)c2cccc(NC(=O)c3ccncc3)c2O[C@H]1CN(C)Cc1ccccc1` was 85.
